Data reported in ChEMBL document CHEMBL2311431, “Synthesis and biological evaluation of some 5-arylidene-2-(1,3-thiazol-2-ylimino)-1,3-thiazolidin-4-ones as dual anti-inflammatory/antimicrobial agents” (Bioorg Med Chem, 2013).
Converted amounts (≈) assume the structure as drawn.

Key:
[1] = Inhibition of soybean lipoxygenase assessed as inhibition of sodium linolate conversion to 13-hydroperoxylinoleic acid after 4 mins by spectrophotometry; set-up: species or system Glycine max; settings: read-out: IC50
Staphylococcus aureus [2] = assay: Antibacterial activity against Staphylococcus aureus ATCC 6538 after 24 hr by microdilution test; assay type: functional; settings: ATCC 6538, 24 h
How it was run: (§1)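 Broth microdilution in LB medium, about 1.0×10^4 cfu per well; compounds from 1 mg/ml stocks in 5% DMSO. Incubated 24 h. MIC is the lowest concentration with no visible growth under a binocular microscope. Run in duplicate, repeated three times.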

Pseudomonas aeruginosa [3] = assay: Bactericidal activity against Pseudomonas aeruginosa ATCC 27853 after 72 hrs by serial subcultivation method; assay type: functional; settings: ATCC 27853, 72 h
Micrococcus flavus [4] = assay: Antibacterial activity against Micrococcus flavus ATCC 10240 after 24 hr by microdilution test; assay type: functional; settings: ATCC 10240, 24 h; how it was run: as §1
Listeria monocytogenes [5] = assay: Antibacterial activity against Listeria monocytogenes NCTC 7973 after 24 hr by microdilution test; assay type: functional; settings: NCTC 7973, 24 h; how it was run: as §1
Aspergillus niger [6] = assay: Fungicidal activity against Aspergillus niger ATCC 6275 after 72 hrs by serial subcultivation method; assay type: functional; settings: ATCC 6275, 72 h
Aspergillus niger [7] = assay: Antifungal activity against Aspergillus niger ATCC 6275 after 72 hrs by serial dilution technique; assay type: functional; settings: ATCC 6275, 72 h
How it was run: (§2)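 Serial dilution in malt broth; compounds from 1 mg/ml stocks in 5% DMSO; 72 h at 28 °C. MIC is the lowest concentration with no visible growth under a binocular microscope. Run in duplicate, repeated three times.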

Mus musculus [8] = assay: Acute toxicity in AKR mouse up to 0.5 mmol/kg, ip; assay type: organism-based; settings: in vivo
Bacillus cereus [9] = assay: Bactericidal activity against Bacillus cereus clinical isolate after 72 hrs by serial subcultivation method; assay type: functional
[10] = molecular target: T1, Prostaglandin G/H synthase 1 (Ovis aries) (UniProt P05979); assay: Inhibition of ovine COX1 assessed as inhibition of PGF2a production by enzyme immunoassay; set-up: concentration or dose not given beside the values; settings: concentration not given here
T1 sequence (whole entry): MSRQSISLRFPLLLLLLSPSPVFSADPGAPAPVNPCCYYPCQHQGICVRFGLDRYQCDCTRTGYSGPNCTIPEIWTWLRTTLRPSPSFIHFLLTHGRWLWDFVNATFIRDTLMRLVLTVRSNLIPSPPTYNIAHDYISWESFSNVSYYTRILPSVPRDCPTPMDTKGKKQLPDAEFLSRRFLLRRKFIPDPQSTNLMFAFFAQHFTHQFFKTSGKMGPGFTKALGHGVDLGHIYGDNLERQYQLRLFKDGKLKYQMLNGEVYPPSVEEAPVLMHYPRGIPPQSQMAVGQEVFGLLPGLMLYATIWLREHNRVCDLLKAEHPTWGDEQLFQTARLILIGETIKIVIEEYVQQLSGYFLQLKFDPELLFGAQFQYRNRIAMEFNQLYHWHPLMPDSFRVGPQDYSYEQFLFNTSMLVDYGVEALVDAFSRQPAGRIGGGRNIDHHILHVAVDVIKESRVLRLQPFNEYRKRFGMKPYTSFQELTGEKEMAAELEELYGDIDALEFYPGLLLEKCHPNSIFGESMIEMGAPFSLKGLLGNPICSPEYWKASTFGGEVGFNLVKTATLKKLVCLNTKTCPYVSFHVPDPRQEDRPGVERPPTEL
How it was run: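 Ovine COX-1 from a commercial screening kit, tested with 0.1 µM arachidonic acid, which is below the saturating level. COX-derived PGH2 is reduced by SnCl2 to PGF2a, quantified by enzyme immunoassay with a broad prostaglandin antibody. At least triplicate.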

Aspergillus flavus [11] = assay: Antifungal activity against Aspergillus flavus ATCC 9643 after 72 hrs by serial dilution technique; assay type: functional; settings: ATCC 9643, 72 h; how it was run: as §2
Aspergillus flavus [12] = assay: Fungicidal activity against Aspergillus flavus ATCC 9643 after 72 hrs by serial subcultivation method; assay type: functional; settings: ATCC 9643, 72 h
Talaromyces funiculosus [13] = assay: Fungicidal activity against Penicillium funiculosum ATCC 36839 after 72 hrs by serial subcultivation method; assay type: functional; settings: ATCC 36839, 72 h
Pseudomonas aeruginosa [14] = assay: Antibacterial activity against Pseudomonas aeruginosa ATCC 27853 after 24 hr by microdilution test; assay type: functional; settings: ATCC 27853, 24 h; how it was run: as §1
Trichoderma viride [15] = assay: Antifungal activity against Trichoderma viride IAM 5061 after 72 hrs by serial dilution technique; assay type: functional; settings: IAM 5061, 72 h; how it was run: as §2
Staphylococcus aureus [16] = assay: Bactericidal activity against Staphylococcus aureus ATCC 6538 after 72 hrs by serial subcultivation method; assay type: functional; settings: ATCC 6538, 72 h
Micrococcus flavus [17] = assay: Bactericidal activity against Micrococcus flavus ATCC 10240 after 72 hrs by serial subcultivation method; assay type: functional; settings: ATCC 10240, 72 h
Trichoderma viride [18] = assay: Fungicidal activity against Trichoderma viride IAM 5061 after 72 hrs by serial subcultivation method; assay type: functional; settings: IAM 5061, 72 h
Mus musculus [19] = assay: Antiinflammatory activity in AKR mouse assessed as inhibition of carrageenan-induced paw edema at 0.01 mmol/kg, ip measured after 3.5 hrs of carrageenan-challenge; assay type: functional
How it was run: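 AKR mice of both sexes (pregnant females excluded), 6-10 per group, fasted during the experiment. Edema induced by intradermal 0.05 mL of 2% carrageenin into the right hind paw. Compound given at 0.01 mmol/kg ip, suspended in water with Tween-80, at the same time as carrageenin.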

Penicillium ochrochloron [20] = assay: Fungicidal activity against Penicillium ochrochloron ATCC 9112 after 72 hrs by serial subcultivation method; assay type: functional; settings: ATCC 9112, 72 h
Penicillium ochrochloron [21] = assay: Antifungal activity against Penicillium ochrochloron ATCC 9112 after 72 hrs by serial dilution technique; assay type: functional; settings: ATCC 9112, 72 h; how it was run: as §2
Bacillus cereus [22] = assay: Antibacterial activity against Bacillus cereus clinical isolate after 24 hr by microdilution test; assay type: functional; how it was run: as §1
Escherichia coli [23] = assay: Antibacterial activity against Escherichia coli ATCC 35210 after 24 hr by microdilution test; assay type: functional; settings: ATCC 35210, 24 h; how it was run: as §1
Talaromyces funiculosus [24] = assay: Antifungal activity against Penicillium funiculosum ATCC 36839 after 72 hrs by serial dilution technique; assay type: functional; settings: ATCC 36839, 72 h; how it was run: as §2
Listeria monocytogenes [25] = assay: Bactericidal activity against Listeria monocytogenes NCTC 7973 after 72 hrs by serial subcultivation method; assay type: functional; settings: NCTC 7973, 72 h
Aspergillus fumigatus [26] = assay: Fungicidal activity against Aspergillus fumigatus after 72 hrs by serial subcultivation method; assay type: functional
Escherichia coli [27] = assay: Bactericidal activity against Escherichia coli ATCC 35210 after 72 hrs by serial subcultivation method; assay type: functional; settings: ATCC 35210, 72 h
Aspergillus fumigatus [28] = assay: Antifungal activity against Aspergillus fumigatus after 72 hrs by serial dilution technique; assay type: functional; how it was run: as §2

SMILES | IC50 [1] | MIC (Staphylococcus aureus [2]) | MBC (Pseudomonas aeruginosa [3]) | MIC (Micrococcus flavus [4]) | MIC (Listeria monocytogenes [5]) | MFC (Aspergillus niger [6]) | MIC (Aspergillus niger [7]) | Activity (Mus musculus [8]) | MBC (Bacillus cereus [9]) | inhibition [10] | MIC (Aspergillus flavus [11]) | MFC (Aspergillus flavus [12]) | MFC (Talaromyces funiculosus [13]) | MIC (Pseudomonas aeruginosa [14]) | MIC (Trichoderma viride [15]) | MBC (Staphylococcus aureus [16]) | MBC (Micrococcus flavus [17]) | MFC (Trichoderma viride [18]) | inhibition in vivo at 10 µmol/kg (Mus musculus [19]) | MFC (Penicillium ochrochloron [20]) | also measured
COc1ccccc1/C=C1\S/C(=N/c2nccs2)NC1=O | 63 µM | 31.5 µM (≈ 10 µg/mL) | 63 µM (≈ 20 µg/mL) | 31.5 µM (≈ 10 µg/mL) | 31.5 µM (≈ 10 µg/mL) | 31.5 µM (≈ 10 µg/mL) | 15.8 µM (≈ 5.01 µg/mL) | Non-toxic | 31.5 µM (≈ 10 µg/mL) | 86% | 23.6 µM (≈ 7.49 µg/mL) | 31.5 µM (≈ 10 µg/mL) | 31.5 µM (≈ 10 µg/mL) | 31.5 µM (≈ 10 µg/mL) | 15.8 µM (≈ 5.01 µg/mL) | 63 µM (≈ 20 µg/mL) | 31.5 µM (≈ 10 µg/mL) | 31.5 µM (≈ 10 µg/mL) | 50% | 31.5 µM (≈ 10 µg/mL) | MIC (Penicillium ochrochloron [21]): 15.8 µM (≈ 5.01 µg/mL); MIC (Bacillus cereus [22]): 31.5 µM (≈ 10 µg/mL); MIC (Escherichia coli [23]): 31.5 µM (≈ 10 µg/mL); MIC (Talaromyces funiculosus [24]): 15.8 µM (≈ 5.01 µg/mL); MBC (Listeria monocytogenes [25]): 63 µM (≈ 20 µg/mL); MFC (Aspergillus fumigatus [26]): 31.5 µM (≈ 10 µg/mL); MBC (Escherichia coli [27]): 63 µM (≈ 20 µg/mL); MIC (Aspergillus fumigatus [28]): 15.8 µM (≈ 5.01 µg/mL)
O=C1N/C(=N\c2nc(-c3ccccc3)cs2)S/C1=C\c1ccc(Cl)cc1 | 54 µM | 50 µM (≈ 19.9 µg/mL) | 100 µM (≈ 39.8 µg/mL) | 25 µM (≈ 9.95 µg/mL) | 50 µM (≈ 19.9 µg/mL) | 27.3 µM (≈ 10.9 µg/mL) | 13.7 µM (≈ 5.45 µg/mL) | Non-toxic | 50 µM (≈ 19.9 µg/mL) | 78% | 13.7 µM (≈ 5.45 µg/mL) | 27.3 µM (≈ 10.9 µg/mL) | 27.3 µM (≈ 10.9 µg/mL) | 50 µM (≈ 19.9 µg/mL) | 13.7 µM (≈ 5.45 µg/mL) | 100 µM (≈ 39.8 µg/mL) | 25 µM (≈ 9.95 µg/mL) | 27.3 µM (≈ 10.9 µg/mL) | 27.3% | 27.3 µM (≈ 10.9 µg/mL) | MIC (Penicillium ochrochloron [21]): 13.7 µM (≈ 5.45 µg/mL); MIC (Bacillus cereus [22]): 25 µM (≈ 9.95 µg/mL); MIC (Escherichia coli [23]): 50 µM (≈ 19.9 µg/mL); MIC (Talaromyces funiculosus [24]): 20.5 µM (≈ 8.16 µg/mL); MBC (Listeria monocytogenes [25]): 100 µM (≈ 39.8 µg/mL); MFC (Aspergillus fumigatus [26]): 27.3 µM (≈ 10.9 µg/mL); MBC (Escherichia coli [27]): 50 µM (≈ 19.9 µg/mL); MIC (Aspergillus fumigatus [28]): 13.7 µM (≈ 5.45 µg/mL)
